Test results: ChEMBL document CHEMBL1165950, “Design and synthesis of new potent anticancer pyrazoles with high FLT3 kinase inhibitory selectivity” (Bioorg Med Chem, 2010)

Experiments:
Type in all cases: functional
HT-29 [1] = experiment: Cytotoxicity against human HT-29 cells assessed as cell growth at 100 nM after 48 hrs by sulforhodamine B assay; settings: HT-29, 48 h, read-out: Activity
CCRF-CEM = experiment: Cytotoxicity against human CCRF-CEM cells assessed as cell growth at 0.01 uM after 48 hrs by sulforhodamine B assay; settings: read-out: Activity
In short: (§1)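 NCI-60 five-dose screen. Cells were grown in RPMI 1640 with 5% FBS and 2 mM L-glutamine, plated at 5000–40,000 cells/well and preincubated for 24 h. Time-zero plates were TCA-fixed. DMSO-solubilized drug was added at five concentrations (10-fold or ½-log serial dilutions) for 48 h at 37 °C, 5% CO2. Cells were TCA-fixed, stained with 0.4% SRB and read at 515 nm. Percent growth used time-zero, control and test absorbances.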

UO-31 = experiment: Cytotoxicity against human UO31 cells assessed as cell growth at 100 nM after 48 hrs by sulforhodamine B assay; settings: UO-31, 48 h, read-out: Activity
M14 [2] = experiment: Cytotoxicity against human M14 cells assessed as cell growth at 10 uM; settings: read-out: Activity
In short: (§2)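 NCI-60 screen: cells grown in RPMI 1640 with 5% FBS and 2 mM L-glutamine, plated at 5000–40,000 cells/well according to doubling time, and preincubated 24 h at 37 °C, 5% CO2. The single 10 µM dose (DMSO stock) was added, then incubated 48 h. Cells were TCA-fixed and stained with 0.4% SRB, read at 515 nm, and growth % calculated against time-zero and control plates.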

SK-MEL-2 = experiment: Cytotoxicity against human SK-MEL-2 cells assessed as cell growth at 10 uM; settings: read-out: Activity; in short: as §2
DU-145 = experiment: Cytotoxicity against human DU145 cells assessed as cell growth at 10 uM; settings: read-out: Activity
In short: (§3)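 Single-dose NCI-60 screen at 10 µM. Cells were grown in RPMI 1640 with 5% FBS and 2 mM L-glutamine, then treated for 48 h at 37 °C. Protein was measured by SRB staining with absorbance at 515 nm. Percentage growth was recorded, and inhibition percentage was calculated as 100 minus growth percentage.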

HT-29 [3] = experiment: Cytotoxicity against human HT-29 cells assessed as cell growth at 1 uM after 48 hrs by sulforhodamine B assay; settings: HT-29, 48 h, read-out: Activity
SF-295 [4] = experiment: Cytotoxicity against human SF295 cells assessed as cell growth at 1 uM after 48 hrs by sulforhodamine B assay; settings: SF-295, 48 h, read-out: Activity
LOX IMVI [5] = experiment: Cytotoxicity against human LOXIMVI cells assessed as cell growth at 1 uM after 48 hrs by sulforhodamine B assay; settings: read-out: Activity
NCI-H322M [6] = experiment: Cytotoxicity against human NCI-H322M cells assessed as cell growth at 0.01 uM after 48 hrs by sulforhodamine B assay; settings: read-out: Activity
SNB-75 = experiment: Cytotoxicity against human SNB75 cells assessed as cell growth at 0.01 uM after 48 hrs by sulforhodamine B assay; settings: SNB-75, 48 h, read-out: Activity
Malme-3M = experiment: Cytotoxicity against human MALME-3M cells assessed as cell growth at 0.01 uM after 48 hrs by sulforhodamine B assay; settings: read-out: Activity
A498 [7] = experiment: Cytotoxicity against human A498 cells assessed as cell growth at 0.01 uM after 48 hrs by sulforhodamine B assay; settings: A498, 48 h, read-out: Activity; in short: as §1
NCI-H322M [8] = experiment: Cytotoxicity against human NCI-H322M cells assessed as cell growth at 0.001 uM after 48 hrs by sulforhodamine B assay; settings: read-out: Activity
HCT-116 = experiment: Cytotoxicity against human HCT116 cells assessed as cell growth at 0.001 uM after 48 hrs by sulforhodamine B assay; settings: HCT-116, 48 h, read-out: Activity
LOX IMVI [9] = experiment: Cytotoxicity against human LOXIMVI cells assessed as cell growth at 0.001 uM after 48 hrs by sulforhodamine B assay; settings: read-out: Activity
CAKI-1 = experiment: Cytotoxicity against human Caki1 cells assessed as cell growth at 0.001 uM after 48 hrs by sulforhodamine B assay; settings: CAKI-1, 48 h, read-out: Activity
HOP-62 = experiment: Growth inhibition of human HOP62 cells after 48 hrs by sulforhodamine B assay; settings: HOP-62, 48 h
In short: (§4)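 NCI 60-cell screen, five-dose mode. Cells grown in RPMI 1640 with 5% FBS and 2 mM L-glutamine and plated at 5000-40,000 cells/well according to doubling time. After 24 h preincubation, a Tz plate was TCA-fixed. Five concentrations (10-fold or 1/2 log dilutions) were applied for 48 h at 37 °C. SRB staining read at 515 nm. IC50 taken from [(Ti-Tz)/(C-Tz)]×100 = 50.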

KM12 = experiment: Growth inhibition of human KM12 cells after 48 hrs by sulforhodamine B assay; settings: KM12, 48 h; for CC50: read-out: LC50 (the source's name); in short: as §4
MOLT-4 = experiment: Cytotoxicity against human MOLT4 cells assessed as cell growth at 100 nM after 48 hrs by sulforhodamine B assay; settings: MOLT-4, 48 h, read-out: Activity
NCI-H23 = experiment: Cytotoxicity against human NCI-H23 cells assessed as cell growth at 100 nM after 48 hrs by sulforhodamine B assay; settings: NCI-H23, 48 h, read-out: Activity
A498 [10] = experiment: Cytotoxicity against human A498 cells assessed as cell growth at 1 uM after 48 hrs by sulforhodamine B assay; settings: A498, 48 h, read-out: Activity; in short: as §1
HT-29 [11] = experiment: Cytotoxicity against human HT-29 cells assessed as cell growth at 10 uM; settings: read-out: Activity; in short: as §3
SW-620 = experiment: Cytotoxicity against human SW620 cells assessed as cell growth at 10 uM; settings: read-out: Activity; in short: as §2
SF-295 [12] = experiment: Cytotoxicity against human SF295 cells assessed as cell growth at 10 uM; settings: read-out: Activity; in short: as §2
EKVX = experiment: Cytotoxicity against human EKVX cells assessed as cell growth at 10 uM after 48 hrs by sulforhodamine B assay; settings: read-out: Activity
SNB-19 = experiment: Cytotoxicity against human SNB19 cells assessed as cell growth at 10 uM after 48 hrs by sulforhodamine B assay; settings: SNB-19, 48 h, read-out: Activity
U-251 = experiment: Cytotoxicity against human U251 cells assessed as cell growth at 10 uM after 48 hrs by sulforhodamine B assay; settings: U-251, 48 h, read-out: Activity
M14 [13] = experiment: Cytotoxicity against human M14 cells assessed as cell growth at 10 uM after 48 hrs by sulforhodamine B assay; settings: M14, 48 h, read-out: Activity
UACC-257 = experiment: Cytotoxicity against human UACC257 cells assessed as cell growth at 10 uM after 48 hrs by sulforhodamine B assay; settings: UACC-257, 48 h, read-out: Activity
UACC-62 = experiment: Cytotoxicity against human UACC62 cells assessed as cell growth at 10 uM after 48 hrs by sulforhodamine B assay; settings: UACC-62, 48 h, read-out: Activity
OVCAR-8 = experiment: Cytotoxicity against human OVCAR8 cells assessed as cell growth at 10 uM after 48 hrs by sulforhodamine B assay; settings: OVCAR-8, 48 h, read-out: Activity

SMILES	growth at 0.1 µM (HT-29 [1]) [%]	growth at 0.01 µM (CCRF-CEM) [%]	growth at 0.1 µM (UO-31) [%]	growth at 10 µM (M14 [2]) [%]	growth at 10 µM (SK-MEL-2) [%]	growth at 10 µM (DU-145) [%]	growth at 1 µM (HT-29 [3]) [%]	growth at 1 µM (SF-295 [4]) [%]	growth at 1 µM (LOX IMVI [5]) [%]	growth at 0.01 µM (NCI-H322M [6]) [%]	growth at 0.01 µM (SNB-75) [%]	growth at 0.01 µM (Malme-3M) [%]	growth at 0.01 µM (A498 [7]) [%]	growth at 0.001 µM (NCI-H322M [8]) [%]	growth at 0.001 µM (HCT-116) [%]	growth at 0.001 µM (LOX IMVI [9]) [%]	growth at 0.001 µM (CAKI-1) [%]	GI50 (HOP-62) [µM]	LC50 (50% lethal concentration) (HOP-62) [µM]	TGI (HOP-62) [µM]	further results
COc1cc(C)cc(-c2c(-c3ccnc(-c4ccc(N(C)C)cc4)c3)cnn2CC#N)c1	-24	73	45	-17.5	49.3	3.17	-51	-27	12	83	65	34	40	97	102	88	124	0.263	> 100	> 100	GI50 (KM12): 0.0475 µM; TGI (KM12): 0.264 µM; CC50 (KM12): > 100 µM; growth at 0.1 µM (MOLT-4): 9%; growth at 0.1 µM (NCI-H23): 28%; growth at 1 µM (A498 [10]): 17%; growth at 10 µM (HT-29 [11]): -33.3%; growth at 10 µM (SW-620): 16.6%; growth at 10 µM (SF-295 [12]): 4.06%; growth at 10 µM (EKVX): 2%; growth at 10 µM (SNB-19): 35%; growth at 10 µM (U-251): 6%; growth at 10 µM (M14 [13]): -7%; growth at 10 µM (UACC-257): 18%; growth at 10 µM (UACC-62): 16%; growth at 10 µM (OVCAR-8): 8%
COc1cc(C)cc(-c2nn(CC#N)cc2-c2ccc(-c3cccc(C(C)=O)c3)nc2)c1	99	94	79	6.52	35.4	39	4	16	23	91	83	85	60	94	101	98	101	3.07	> 100	36.9	GI50 (KM12): 2.23 µM; TGI (KM12): 13.9 µM; CC50 (KM12): > 100 µM; growth at 0.1 µM (MOLT-4): 84%; growth at 0.1 µM (NCI-H23): 88%; growth at 1 µM (A498 [10]): -21%; growth at 10 µM (HT-29 [11]): 3.66%; growth at 10 µM (SW-620): 24.8%; growth at 10 µM (SF-295 [12]): 16.9%; growth at 10 µM (EKVX): -10%; growth at 10 µM (SNB-19): 19%; growth at 10 µM (U-251): -37%; growth at 10 µM (M14 [13]): -43%; growth at 10 µM (UACC-257): 3%; growth at 10 µM (UACC-62): 25%; growth at 10 µM (OVCAR-8): -11%
Cc1cc(O)cc(-c2nn(CC#N)cc2-c2ccnc(-c3ccc(N(C)C)cc3)c2)c1	102	96	82	6.66	43.2	80.3	24	-5	29	92	75	92	80	94	95	103	103	2.82	> 100	23.4	GI50 (KM12): 1.63 µM; TGI (KM12): 7.66 µM; CC50 (KM12): 29.2 µM; growth at 0.1 µM (MOLT-4): 89%; growth at 0.1 µM (NCI-H23): 98%; growth at 1 µM (A498 [10]): 5%; growth at 10 µM (HT-29 [11]): 20.5%; growth at 10 µM (SW-620): 25%; growth at 10 µM (SF-295 [12]): 56.9%; growth at 10 µM (EKVX): -1%; growth at 10 µM (SNB-19): -15%; growth at 10 µM (U-251): -66%; growth at 10 µM (M14 [13]): -75%; growth at 10 µM (UACC-257): -25%; growth at 10 µM (UACC-62): -80%; growth at 10 µM (OVCAR-8): -5%
Cc1cc(O)cc(-c2nn(CC#N)cc2-c2ccnc(-c3ccc(Oc4ccccc4)cc3)c2)c1	91	93	85	55.1	73.9	76.7	-65	30	-91	89	79	77	78	94	95	100	101	1.17	52.3	24.7	GI50 (KM12): 1.92 µM; TGI (KM12): 4.87 µM; CC50 (KM12): 15.3 µM; growth at 0.1 µM (MOLT-4): 79%; growth at 0.1 µM (NCI-H23): 96%; growth at 1 µM (A498 [10]): 26%; growth at 10 µM (HT-29 [11]): 0.27%; growth at 10 µM (SW-620): 53.9%; growth at 10 µM (SF-295 [12]): 77.7%; growth at 10 µM (EKVX): -41%; growth at 10 µM (SNB-19): -93%; growth at 10 µM (U-251): -98%; growth at 10 µM (M14 [13]): -94%; growth at 10 µM (UACC-257): -93%; growth at 10 µM (UACC-62): -95%; growth at 10 µM (OVCAR-8): -88%
COc1cc(C)cc(-c2nn(CC#N)cc2-c2ccnc(-c3ccc(N(C)C)cc3)c2)c1	25	100	39	-10	40.8	2.87	-29	-7	5	108	98	91	88	99	96	98	102	0.39	> 100	18.7	GI50 (KM12): 0.31 µM; TGI (KM12): 1.62 µM; CC50 (KM12): 25.5 µM; growth at 0.1 µM (MOLT-4): 39%; growth at 0.1 µM (NCI-H23): 31%; growth at 1 µM (A498 [10]): -26%; growth at 10 µM (HT-29 [11]): -7.04%; growth at 10 µM (SW-620): 21.9%; growth at 10 µM (SF-295 [12]): -8.52%; growth at 10 µM (EKVX): 23%; growth at 10 µM (SNB-19): 9%; growth at 10 µM (U-251): -32%; growth at 10 µM (M14 [13]): -16%; growth at 10 µM (UACC-257): 13%; growth at 10 µM (UACC-62): -8%; growth at 10 µM (OVCAR-8): -8%
